From ChEMBL document CHEMBL1153060, “Part 1: Structure-Activity Relationship (SAR) investigations of fused pyrazoles as potent, selective and orally available inhibitors of p38alpha mitogen-activated protein kinase” (Bioorg Med Chem Lett, 2009)
In brackets after ≈: the same amount, converted by molar mass.

How the values were obtained:
[1] = Clearance in Sprague-Dawley rat at 2 mg/kg, iv; type: ADME, organism-based; design: dose 2 mg/kg, route intravenous; conditions: in vivo
Outline: (§1)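 Male Sprague–Dawley rats given 2.0 mg/kg iv (in DMSO) or 2.0 mg/kg po. Values are the mean of three rats. Reported parameters are CL, Vdss, t1/2, AUC(0-inf) and oral F.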

[2] = target: Mitogen-activated protein kinase 14 (Homo sapiens, UniProt Q16539); assay: Inhibition of human recombinant p38alpha assessed as phosphorylation of ATF2 by scintillation proximity assay
THP-1 = assay: Inhibition of LPS-induced TNFalpha release in human THP1 cells after 3 hrs; type: functional, cell-based; conditions: THP-1, 3 h
Outline: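 THP1 cell line challenged with LPS, with TNFα secretion as read-out. IC50 is the mean of at least three independent dose–response curves, or of two where flagged.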

Blood = assay: Inhibition of TNF-alpha-stimulated IL8 production in human whole blood incubated for 1 hr before TNFalpha challenge measured after 16 to 18 hrs; type: functional, tissue-based
Outline: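 Human whole blood diluted to 50% and stimulated with TNFα, with IL-8 secretion as read-out. IC50 is the mean of at least three independent dose–response curves, or of two where flagged.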

[3] = target: Mitogen-activated protein kinase 11 (Homo sapiens, UniProt Q15759); assay: Inhibition of p38beta
[4] = target: T1, Mitogen-activated protein kinase 12 (Homo sapiens, UniProt P53778); assay: Inhibition of p38-gamma
T1 sequence (P53778 whole entry): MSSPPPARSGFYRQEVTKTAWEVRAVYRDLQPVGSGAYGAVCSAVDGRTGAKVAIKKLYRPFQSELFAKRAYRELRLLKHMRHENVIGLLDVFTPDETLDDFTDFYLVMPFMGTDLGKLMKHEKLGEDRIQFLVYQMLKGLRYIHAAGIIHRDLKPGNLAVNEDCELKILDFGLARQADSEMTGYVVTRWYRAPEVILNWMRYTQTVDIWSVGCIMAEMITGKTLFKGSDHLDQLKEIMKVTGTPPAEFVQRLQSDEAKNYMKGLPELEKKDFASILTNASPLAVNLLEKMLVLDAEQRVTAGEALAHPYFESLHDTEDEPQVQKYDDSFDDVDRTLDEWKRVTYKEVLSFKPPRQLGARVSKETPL

[5] = target: T2, Mitogen-activated protein kinase 13 (Homo sapiens, UniProt O15264); assay: Inhibition of p38delta
T2 sequence (O15264 whole entry): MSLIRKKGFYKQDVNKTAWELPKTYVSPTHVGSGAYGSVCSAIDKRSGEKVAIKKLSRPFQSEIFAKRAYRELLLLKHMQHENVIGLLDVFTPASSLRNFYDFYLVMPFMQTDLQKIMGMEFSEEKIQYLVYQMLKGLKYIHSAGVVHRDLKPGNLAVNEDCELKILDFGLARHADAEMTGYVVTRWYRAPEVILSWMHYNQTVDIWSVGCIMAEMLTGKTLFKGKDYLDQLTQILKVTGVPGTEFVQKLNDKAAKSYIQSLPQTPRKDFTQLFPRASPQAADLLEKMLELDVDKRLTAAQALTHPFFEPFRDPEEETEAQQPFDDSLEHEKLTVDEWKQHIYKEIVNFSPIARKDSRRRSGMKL

[6] = target: Mitogen-activated protein kinase 8 (Homo sapiens, UniProt P45983); assay: Inhibition of JNK1
[7] = target: Mitogen-activated protein kinase 9 (Homo sapiens, UniProt P45984); assay: Inhibition of JNK2
[8] = target: Mitogen-activated protein kinase 10 (Homo sapiens, UniProt P53779); assay: Inhibition of JNK3
Cytochrome P450 3A4 = Cytochrome P450 3A4 (Homo sapiens, UniProt P08684); assay: Inhibition of CYP3A4; type: ADME
Cytochrome P450 1A2 = target: T3, Cytochrome P450 1A2 (Homo sapiens, UniProt P05177); assay: Inhibition of CYP1A2; type: ADME
T3 sequence (P05177 whole entry): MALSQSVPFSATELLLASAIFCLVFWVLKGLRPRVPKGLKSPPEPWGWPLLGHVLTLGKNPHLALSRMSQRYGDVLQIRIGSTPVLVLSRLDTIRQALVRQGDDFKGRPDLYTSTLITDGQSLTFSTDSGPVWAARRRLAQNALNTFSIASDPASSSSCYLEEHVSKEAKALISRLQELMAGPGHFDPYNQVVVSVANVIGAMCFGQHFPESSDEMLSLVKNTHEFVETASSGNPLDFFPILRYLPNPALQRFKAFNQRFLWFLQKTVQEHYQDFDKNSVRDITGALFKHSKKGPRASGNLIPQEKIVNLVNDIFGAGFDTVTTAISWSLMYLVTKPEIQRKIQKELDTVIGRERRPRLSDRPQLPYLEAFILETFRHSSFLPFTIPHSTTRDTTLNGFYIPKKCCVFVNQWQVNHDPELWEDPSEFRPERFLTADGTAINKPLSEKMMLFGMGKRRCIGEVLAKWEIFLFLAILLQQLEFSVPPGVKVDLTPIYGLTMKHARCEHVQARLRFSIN

Cytochrome P450 2C9 = Cytochrome P450 2C9 (Homo sapiens, UniProt P11712); assay: Inhibition of CYP2C9; type: ADME
Cytochrome P450 2C19 = Cytochrome P450 2C19 (Homo sapiens, UniProt P33261); assay: Inhibition of CYP2C19; type: ADME
Cytochrome P450 2D6 = Cytochrome P450 2D6 (Homo sapiens, UniProt P10635); assay: Inhibition of CYP2D6; type: ADME
[9] = Volume of distribution at steady state in Sprague-Dawley rat at 2 mg/kg, iv; type: ADME, organism-based; design: dose 2 mg/kg, route intravenous; conditions: in vivo, read-out: Vdss; outline: as §1
[10] = Half life in Sprague-Dawley rat at 2 mg/kg, iv; type: ADME, organism-based; design: dose 2 mg/kg, route intravenous; conditions: in vivo; outline: as §1
[11] = AUC (0 to infinity) in Sprague-Dawley rat at 2 mg/kg, po; type: ADME, organism-based; design: time infinity, dose 2 mg/kg, route oral; conditions: plasma; outline: as §1
[12] = Oral bioavailability in Sprague-Dawley rat at 2 mg/kg; type: ADME, organism-based; conditions: in vivo; outline: as §1
Rattus norvegicus [13] = organism: Rattus norvegicus; assay: Plasma concentration in Lewis rat at ED50; type: ADME, organism-based; conditions: in vivo
[14] = Ratio of drug level in brain to plasma in Lewis rat; type: ADME; conditions: read-out: BPR
[15] = Solubility in 0.01N HCl; type: physicochemical
[16] = Solubility in phosphate buffered saline; type: physicochemical
[17] = Solubility in simulated intestinal fluid; type: physicochemical
[18] = Protein binding in rat plasma by ultrafiltration method; conditions: read-out: PPB (converted)
Homo sapiens = organism: Homo sapiens; assay: Protein binding in human plasma by ultrafiltration method; conditions: read-out: PPB (converted)
[19] = target: RAF proto-oncogene serine/threonine-protein kinase (Homo sapiens) (UniProt P04049); assay: Inhibition of c-Raf at 1.5 uM; values are per cent of control
Rattus norvegicus [20] = assay: Inhibition of LPS-induced TNFalpha production in po dosed Lewis rat administered 60 mins prior to LPS challenge measured after 90 mins by ELISA
Rattus norvegicus [21] = assay: Inhibition of LPS-induced TNFalpha production in Lewis rat at 0.1 mg/kg, po administered 60 mins prior to LPS challenge measured after 90 mins by ELISA
Rattus norvegicus [22] = assay: Inhibition of LPS-induced TNFalpha production in Lewis rat at 0.3 mg/kg, po administered 60 mins prior to LPS challenge measured after 90 mins by ELISA
Rattus norvegicus [23] = assay: Inhibition of LPS-induced TNFalpha production in Lewis rat at 0.01 mg/kg, po administered 60 mins prior to LPS challenge measured after 90 mins by ELISA
Rattus norvegicus [24] = assay: Inhibition of LPS-induced TNFalpha production in Lewis rat at 0.03 mg/kg, po administered 60 mins prior to LPS challenge measured after 90 mins by ELISA

Sequence of Mitogen-activated protein kinase 11 (Q15759 whole entry): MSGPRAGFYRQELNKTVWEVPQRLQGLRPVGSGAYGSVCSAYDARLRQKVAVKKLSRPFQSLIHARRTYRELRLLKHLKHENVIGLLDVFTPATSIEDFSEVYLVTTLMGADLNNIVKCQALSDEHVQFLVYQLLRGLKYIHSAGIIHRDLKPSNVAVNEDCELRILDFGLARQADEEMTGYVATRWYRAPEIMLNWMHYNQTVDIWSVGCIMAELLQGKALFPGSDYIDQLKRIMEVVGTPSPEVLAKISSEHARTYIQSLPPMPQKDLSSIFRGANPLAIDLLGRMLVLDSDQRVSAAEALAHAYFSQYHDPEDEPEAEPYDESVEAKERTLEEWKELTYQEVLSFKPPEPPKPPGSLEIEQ
Sequence of Cytochrome P450 2D6 (P10635 whole entry): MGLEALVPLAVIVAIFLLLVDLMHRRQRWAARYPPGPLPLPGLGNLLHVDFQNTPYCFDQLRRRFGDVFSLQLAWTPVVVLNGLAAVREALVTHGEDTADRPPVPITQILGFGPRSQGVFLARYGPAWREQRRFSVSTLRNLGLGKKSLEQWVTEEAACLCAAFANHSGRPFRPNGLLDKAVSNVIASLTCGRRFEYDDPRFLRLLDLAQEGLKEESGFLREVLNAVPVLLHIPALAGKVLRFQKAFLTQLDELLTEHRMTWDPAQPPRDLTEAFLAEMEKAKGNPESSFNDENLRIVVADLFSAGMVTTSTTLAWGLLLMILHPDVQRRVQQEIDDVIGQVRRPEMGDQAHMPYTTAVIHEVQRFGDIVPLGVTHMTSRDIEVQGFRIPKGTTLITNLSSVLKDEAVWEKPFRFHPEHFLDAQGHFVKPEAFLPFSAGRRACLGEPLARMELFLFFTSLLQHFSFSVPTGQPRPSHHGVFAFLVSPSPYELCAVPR
Sequence of Cytochrome P450 2C19 (P33261 whole entry): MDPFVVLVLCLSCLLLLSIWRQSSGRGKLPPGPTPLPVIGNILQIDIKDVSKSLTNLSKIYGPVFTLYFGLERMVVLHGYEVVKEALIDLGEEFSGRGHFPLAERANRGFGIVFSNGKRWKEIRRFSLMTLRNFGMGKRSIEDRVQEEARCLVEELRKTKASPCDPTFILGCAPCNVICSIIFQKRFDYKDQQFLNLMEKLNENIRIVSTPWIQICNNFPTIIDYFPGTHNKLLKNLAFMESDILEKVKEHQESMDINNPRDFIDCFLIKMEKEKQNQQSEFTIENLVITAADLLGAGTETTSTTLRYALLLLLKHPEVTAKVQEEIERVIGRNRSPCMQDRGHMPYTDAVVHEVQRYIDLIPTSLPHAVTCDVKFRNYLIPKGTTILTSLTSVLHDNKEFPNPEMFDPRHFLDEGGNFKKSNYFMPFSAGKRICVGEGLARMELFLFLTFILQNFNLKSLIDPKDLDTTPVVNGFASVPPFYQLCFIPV
Sequence of Cytochrome P450 2C9 (P11712 whole entry): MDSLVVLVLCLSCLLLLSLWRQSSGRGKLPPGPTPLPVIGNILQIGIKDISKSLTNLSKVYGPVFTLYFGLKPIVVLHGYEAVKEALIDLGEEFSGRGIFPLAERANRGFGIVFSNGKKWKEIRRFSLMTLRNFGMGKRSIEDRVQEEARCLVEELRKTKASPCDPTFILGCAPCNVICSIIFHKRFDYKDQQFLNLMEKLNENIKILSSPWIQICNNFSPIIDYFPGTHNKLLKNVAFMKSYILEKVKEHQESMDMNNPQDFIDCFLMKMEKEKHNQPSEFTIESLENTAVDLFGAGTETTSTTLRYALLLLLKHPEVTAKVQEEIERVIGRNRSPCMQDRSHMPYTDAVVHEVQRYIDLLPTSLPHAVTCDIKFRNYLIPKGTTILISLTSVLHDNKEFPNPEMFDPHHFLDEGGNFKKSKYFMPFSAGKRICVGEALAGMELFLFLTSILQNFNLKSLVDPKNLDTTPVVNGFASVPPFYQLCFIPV
Sequence of Cytochrome P450 3A4 (P08684 whole entry): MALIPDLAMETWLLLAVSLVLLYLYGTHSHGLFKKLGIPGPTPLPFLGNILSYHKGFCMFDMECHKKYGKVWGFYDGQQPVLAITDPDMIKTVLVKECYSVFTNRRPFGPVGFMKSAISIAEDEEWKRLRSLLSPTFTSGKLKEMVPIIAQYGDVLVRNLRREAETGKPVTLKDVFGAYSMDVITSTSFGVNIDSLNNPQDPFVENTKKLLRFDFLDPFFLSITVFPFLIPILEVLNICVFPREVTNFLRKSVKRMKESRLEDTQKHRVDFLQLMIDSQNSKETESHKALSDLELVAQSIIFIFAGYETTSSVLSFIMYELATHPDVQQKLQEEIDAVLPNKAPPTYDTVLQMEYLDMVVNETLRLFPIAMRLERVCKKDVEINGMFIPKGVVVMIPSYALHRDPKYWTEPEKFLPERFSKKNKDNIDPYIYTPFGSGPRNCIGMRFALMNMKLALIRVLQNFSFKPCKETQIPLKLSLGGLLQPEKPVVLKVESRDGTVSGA
Sequence of RAF proto-oncogene serine/threonine-protein kinase (Homo sapiens) (P04049 whole entry): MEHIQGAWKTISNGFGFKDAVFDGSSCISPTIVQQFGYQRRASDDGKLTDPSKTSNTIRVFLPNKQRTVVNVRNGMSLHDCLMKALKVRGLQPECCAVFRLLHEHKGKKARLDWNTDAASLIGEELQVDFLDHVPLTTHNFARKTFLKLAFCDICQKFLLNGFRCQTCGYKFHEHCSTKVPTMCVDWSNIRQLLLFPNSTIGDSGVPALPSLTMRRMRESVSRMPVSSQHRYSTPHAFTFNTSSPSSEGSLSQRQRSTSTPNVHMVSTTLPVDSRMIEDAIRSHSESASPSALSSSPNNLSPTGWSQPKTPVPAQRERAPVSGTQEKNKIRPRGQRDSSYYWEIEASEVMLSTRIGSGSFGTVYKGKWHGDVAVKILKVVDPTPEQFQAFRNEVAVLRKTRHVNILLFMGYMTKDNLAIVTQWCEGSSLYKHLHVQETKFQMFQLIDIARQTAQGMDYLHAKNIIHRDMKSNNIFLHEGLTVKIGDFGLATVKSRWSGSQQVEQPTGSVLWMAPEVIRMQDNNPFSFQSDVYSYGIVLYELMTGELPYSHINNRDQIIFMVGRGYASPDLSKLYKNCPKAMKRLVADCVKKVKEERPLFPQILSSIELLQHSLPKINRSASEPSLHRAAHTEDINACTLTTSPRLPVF
Sequence of Mitogen-activated protein kinase 9 (P45984 whole entry): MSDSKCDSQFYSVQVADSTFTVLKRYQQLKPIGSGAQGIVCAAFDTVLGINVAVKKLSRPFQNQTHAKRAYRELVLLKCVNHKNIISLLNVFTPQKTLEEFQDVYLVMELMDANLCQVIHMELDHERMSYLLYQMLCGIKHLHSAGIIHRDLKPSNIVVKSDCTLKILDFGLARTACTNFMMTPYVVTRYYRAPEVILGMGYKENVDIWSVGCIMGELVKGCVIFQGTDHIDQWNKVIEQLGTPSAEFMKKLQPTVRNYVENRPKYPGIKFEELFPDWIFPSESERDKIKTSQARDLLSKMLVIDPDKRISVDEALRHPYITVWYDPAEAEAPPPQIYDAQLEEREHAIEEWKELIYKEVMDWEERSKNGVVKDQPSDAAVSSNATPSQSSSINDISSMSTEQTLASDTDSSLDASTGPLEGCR
Sequence of Mitogen-activated protein kinase 8 (P45983 whole entry): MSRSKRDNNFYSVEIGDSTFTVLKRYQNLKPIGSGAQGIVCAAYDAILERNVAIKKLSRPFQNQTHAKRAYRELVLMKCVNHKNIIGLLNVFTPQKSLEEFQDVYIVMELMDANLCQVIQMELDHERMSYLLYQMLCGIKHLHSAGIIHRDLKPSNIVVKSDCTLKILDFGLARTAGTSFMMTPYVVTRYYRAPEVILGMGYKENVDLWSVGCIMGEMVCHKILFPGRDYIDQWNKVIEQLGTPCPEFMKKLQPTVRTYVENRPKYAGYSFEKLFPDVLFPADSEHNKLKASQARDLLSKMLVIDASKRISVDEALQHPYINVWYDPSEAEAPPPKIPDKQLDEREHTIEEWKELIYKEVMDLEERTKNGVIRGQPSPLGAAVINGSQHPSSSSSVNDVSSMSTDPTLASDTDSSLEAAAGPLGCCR
Sequence of Mitogen-activated protein kinase 10 (P53779 whole entry): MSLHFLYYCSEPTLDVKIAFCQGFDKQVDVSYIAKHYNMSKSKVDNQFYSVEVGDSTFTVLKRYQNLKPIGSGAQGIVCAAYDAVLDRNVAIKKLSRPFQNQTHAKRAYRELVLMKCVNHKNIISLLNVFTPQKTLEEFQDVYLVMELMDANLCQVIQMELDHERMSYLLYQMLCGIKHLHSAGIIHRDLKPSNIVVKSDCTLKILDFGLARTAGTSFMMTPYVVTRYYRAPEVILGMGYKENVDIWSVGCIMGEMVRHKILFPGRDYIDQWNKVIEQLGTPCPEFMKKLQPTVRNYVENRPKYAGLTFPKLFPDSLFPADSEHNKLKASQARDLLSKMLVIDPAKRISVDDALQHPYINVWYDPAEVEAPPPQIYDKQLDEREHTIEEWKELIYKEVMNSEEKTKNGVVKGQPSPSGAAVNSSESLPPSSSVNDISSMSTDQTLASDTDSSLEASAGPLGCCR
Sequence of Mitogen-activated protein kinase 14 (Q16539 whole entry): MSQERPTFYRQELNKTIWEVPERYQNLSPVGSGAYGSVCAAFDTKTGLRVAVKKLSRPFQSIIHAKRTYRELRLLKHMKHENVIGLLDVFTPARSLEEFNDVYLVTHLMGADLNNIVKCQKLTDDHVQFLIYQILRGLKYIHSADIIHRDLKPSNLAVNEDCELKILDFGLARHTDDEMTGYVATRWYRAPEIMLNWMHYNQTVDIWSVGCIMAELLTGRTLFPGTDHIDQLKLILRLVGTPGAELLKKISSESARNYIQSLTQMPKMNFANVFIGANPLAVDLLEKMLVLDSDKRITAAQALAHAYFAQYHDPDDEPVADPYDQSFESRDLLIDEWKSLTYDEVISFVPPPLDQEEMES

Cn1c(=O)cc(Nc2cc(C(=O)NC3CC3)ccc2Cl)c2cnn(-c3ccc(F)cc3)c21
clearance [1]: 4.33 mL/min/kg
IC50 [2]: 0.0015 µM
IC50 (THP-1): 0.0011 µM
IC50 (Blood): 0.0025 µM
IC50 [3]: 0.004 µM
IC50 [4]: > 10 µM
IC50 [5]: > 10 µM
IC50 [6]: > 10 µM
IC50 [7]: > 10 µM
IC50 [8]: > 10 µM
IC50 (Cytochrome P450 3A4): > 30 µM
IC50 (Cytochrome P450 1A2): > 30 µM
IC50 (Cytochrome P450 2C9): > 21 µM
IC50 (Cytochrome P450 2C19): > 21 µM
IC50 (Cytochrome P450 2D6): > 21 µM
Vd [9]: 0.97 L/kg
half-life [10]: 5.8 h
AUC(0-inf) [11]: 6550 ng·h/mL
bioavailability [12]: 84%
Cp (Rattus norvegicus [13]): 3.2 ng/mL
Kp [14]: 0.04
solubility [15]: 31.2 µg/mL (≈ 69 µM)
solubility [16]: 26.6 µg/mL (≈ 58.9 µM)
solubility [17]: 38.8 µg/mL (≈ 85.9 µM)
fraction unbound [18]: 0.03
fraction unbound (Homo sapiens): 0.06
residual activity [19]: 40%
ED50 (Rattus norvegicus [20]): 0.1 mg/kg
inhibition in vivo at 0.1 mg/kg (Rattus norvegicus [21]): 50.1%
inhibition in vivo at 0.3 mg/kg (Rattus norvegicus [22]): 97.4%
inhibition in vivo at 0.01 mg/kg (Rattus norvegicus [23]): 21%
inhibition in vivo at 0.03 mg/kg (Rattus norvegicus [24]): 5.6%
